Among the data in the array DNA melting data of Ke et al. (doi:10.1101/2024.01.08.574731) are Tm and folding enthalpy values, retold here.

Data set [1] can be described thus: melting temperature; fluorescence melt of hairpins on a sequencing array, two-state fit, raised by 9.35 °C to match UV melts. To be noted: sodium 0.088 M. The procedure, abridged: (§1)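 Melting temperature and folding enthalpy were derived from bootstrapped two-state fits. The fitted temperatures were raised by 9.35 °C to agree with UV melts, and four replicates were combined by inverse variance. The underlying data were Cy3 fluorescence images of library hairpins, with annealed Cy3 and quencher oligos, on a sequenced MiSeq flow cell in 50 mM Na-HEPES pH 8.0, 25 mM NaCl, taken in 2.5 °C steps up to 60 °C, normalised to pre-quench Cy3 and to control constructs.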

Data set [2] is described as follows: folding enthalpy; higher = less favourable; fluorescence melt of hairpins on a sequencing array, two-state fit. To be noted: sodium 0.088 M. The procedure, abridged:
as §1

On to GCGATCCCTCGC ((((....)))), for which, in data set [1], the Tm is 49.8 °C. For the same sequence, the folding enthalpy in data set [2] was -24.1 kcal/mol.
For GCTTTTCGAAAGAATAGC (((.(((....))).))) the same measures were 44 °C and -29.3 kcal/mol.
For GCCCGAGGAAACTCGGAC (.(((((....))))).) the same measures were 48.4 °C and -13.1 kcal/mol.
For GCTCAGCGAAAGCTCGGC ((..(((....)))..)) the same measures were 39.5 °C and -14.5 kcal/mol.
Consider GCGATGCGAAAGCACAGC ((..(((....)))..)), for which the Tm in data set [1] stood at 52 °C. In addition, the folding enthalpy in data set [2] is -19.2 kcal/mol.
As for GGCTATGGAAACACAGCC ((((.((....)).)))), in data set [1], the Tm came to 43.2 °C. In data set [2], the folding enthalpy is -29.9 kcal/mol.
The matching figures for GGGTAGACGAAAGTCCCC (((..(((....)))))): 46.5 °C and -18.6 kcal/mol.
The matching figures for GTTGACCGAAAGGTAAC (((.(((....)))))): 38.1 °C and -16.4 kcal/mol.
For the sequence GATCTATTATAGATC ((((((...)))))), the Tm in data set [1] amounted to 41.9 °C. Moreover, in data set [2], the folding enthalpy is -33.4 kcal/mol.
For GCAGATCGAAAGATATGC (((.(((....))).))) the same measures were 54.7 °C and -36.7 kcal/mol.
For GCCAAGCGAAAGCTTCGC ((.((((....)))).)) the same measures were 50.4 °C and -16.8 kcal/mol.
For GGAGAGGAAACTCTCC ((((((....)))))) the same measures were 56.9 °C and -35.1 kcal/mol.
In the case of GATCATTTTCATGATC ((((((....)))))), the Tm in data set [1] stood at 47.6 °C. Also, in data set [2], the folding enthalpy was -31.1 kcal/mol.
The matching figures for GGTGAACGAAAGTTGACC (((.(((....))).))): 48.9 °C and -30.4 kcal/mol.
For GCTGTAGGAAACTACAAC (.(((((....))))).) the same measures were 30.9 °C and -19.2 kcal/mol.
The matching figures for GTACGTGGAAACGTGTAC ((((..(....)..)))): 37.4 °C and -12.3 kcal/mol.
Take GCGTGATCGAAAGATCGC (((..(((....)))))): the Tm in data set [1] came out at 47.5 °C. The folding enthalpy in data set [2] was -15.6 kcal/mol.
The matching figures for GGTACCCCGAAAGGGACC (((..(((....)))))): 46.7 °C and -19.8 kcal/mol.
On to GGTGAGGGAAACCTTGCC ((..(((....)))..)), for which the Tm in data set [1] is 41.8 °C. In addition, in data set [2], the folding enthalpy was -21.7 kcal/mol.
The matching figures for GTTTGACGAAAGTCCAAC (((.(((....))).))): 40.5 °C and -20.6 kcal/mol.
With GTAGACCGAAAGGTTAC (((.(((....)))))), in data set [1], the Tm amounted to 38.5 °C. In addition, the folding enthalpy in data set [2] was -16.7 kcal/mol.
For TAGGCGAAAGCCTA (((((....))))) the same measures were 65.5 °C and -12.2 kcal/mol.
With GATCTTAGCTAAGATC ((((((....)))))), the Tm in data set [1] was 48.5 °C. Moreover, the folding enthalpy in data set [2] is -43.9 kcal/mol.
The matching figures for GATCTTTGTTAAGATC ((((((....)))))): 44 °C and -33.6 kcal/mol.
The matching figures for GAAAGGCGAAAGCCGTTC (((.(((....))).))): 46.7 °C and -11.9 kcal/mol.
For GCAGAATCGAAAGATTGC (((..(((....)))))) the same measures were 34.6 °C and -21.1 kcal/mol.
With GATCCATATTGGATC ((((((...)))))), the Tm in data set [1] amounted to 51.7 °C. Moreover, the folding enthalpy in data set [2] is -37.3 kcal/mol.
As for GGTTGGCGAAAGCCTACC (((.(((....))).))), the Tm in data set [1] came to 59.6 °C. For the same sequence, the folding enthalpy in data set [2] is -25.3 kcal/mol.
On to GCAGGAGGAAACCCCTGC (((((.(....).))))), for which, in data set [1], the Tm was 50.9 °C. Also, in data set [2], the folding enthalpy is -41.4 kcal/mol.
The matching figures for GGGTGACCGAAAGGTCCC (((..(((....)))))): 51.6 °C and -12.5 kcal/mol.
The matching figures for GCCGTGACGAAAGTCGGC (((..(((....)))))): 57.1 °C and -23.3 kcal/mol.
Take GATTGTGGAAACACAACC (.(((((....))))).): in data set [1], the Tm amounted to 35.9 °C. Further, the folding enthalpy in data set [2] is -16.9 kcal/mol.
The matching figures for CGTACGAAAGTACG (((((....))))): 68.9 °C and -26.7 kcal/mol.
Turning to GCACACGAAAGTGAGTGC ((((((....)))..))), in data set [1], the Tm is 51.7 °C. Also, the folding enthalpy in data set [2] was -30.9 kcal/mol.
The matching figures for GTCTTGGGAAACCAAGGC (.(((((....))))).): 51 °C and -24.4 kcal/mol.
The matching figures for GTTCCTCGAAAGAGCAAC (((.(((....))).))): 29.4 °C and -14.3 kcal/mol.
For GGTAAAGGAAACTTTATC (.(((((....))))).) the same measures were 30.5 °C and -18.7 kcal/mol.
